# Published values pooled from the literature.
# Protocols differ between the studies behind these lines.
# SLC10A2: Ileal sodium/bile acid cotransporter (SLC10A2, Homo sapiens, UniProt Q12908)
# AHR: Aryl hydrocarbon receptor (AHR, Homo sapiens, UniProt P35869)
SMILES,target,effect on,action,technique,pH,endpoint,result
COC(=O)C1=C(C)NC(C)=C(C(=O)OCC(C)C)C1c1ccccc1[N+](=O)[O-] (stereo not drawn),SLC10A2,transporter uptake,inhibitor,,,Ki,4.77 µM
O=C(N[C@H]1COC(=O)[C@@H](NC(=O)c2cccc(O)c2O)COC(=O)[C@@H](NC(=O)c2cccc(O)c2O)COC1=O)c1cccc(O)c1O,"Neutrophil gelatinase-associated lipocalin (LCN2, Homo sapiens, UniProt P80188, C107S)",binding,,fluorescence,pH 7.4,Kd,0.0036 µM
C#Cc1cccc(Nc2ncnc3cc(OC)c(OCCCCCCC(=O)NO)cc23)c1,"Polyamine deacetylase HDAC10 (HDAC10, Homo sapiens, UniProt Q969S8)",cell-free assay,,,,Kd,7.38 µM
CN(C)C(=O)c1cccc(C(=O)c2c[nH]c3ccccc23)n1,AHR,reporter gene,agonist,luciferase,,EC50,0.351 µM
CCOC(=O)C1=C(C)NC(C)=C(C(=O)OC)C1c1cccc([N+](=O)[O-])c1 (stereo not drawn),SLC10A2,transporter uptake,inhibitor,,,Ki,34.1 µM
CSCC[C@H](NC(=O)[C@@H](NC(=O)[C@@H](N)Cc1ccc(O)cc1)C(C)C)C(=O)NCC(=O)N[C@@H](Cc1c[nH]cn1)C(=O)N[C@@H](Cc1ccccc1)C(=O)O,"Melanocortin receptor 5 (MC5R, Homo sapiens, UniProt P33032)",reporter gene,agonist,,,EC50,> 100 µM
COc1ccccc1C(=O)c1c[nH]c2ccccc12,AHR,reporter gene,agonist,luciferase,,EC50,> 10 µM
CCc1c(C)sc(NC(=O)C(Sc2ccccc2)c2ccccc2)c1C(=O)OC (stereo not drawn),"Cannabinoid receptor 2 (CNR2, Homo sapiens, UniProt P34972)",cAMP,agonist,TR-FRET,,EC50,0.0251 µM
N=C(N)c1ccc(CN)cc1,"Coagulation factor X (F10, Homo sapiens, UniProt P00742)",binding,,BLI,,Kd,1700 µM
C=CCSCC1Nc2cc(Cl)c(S(N)(=O)=O)cc2S(=O)(=O)N1 (stereo not drawn),SLC10A2,transporter uptake,inhibitor,,,Ki,391 µM
Cc1cnc(-c2ccc(-c3ccc(NC(=O)Nc4c(F)cc(F)cc4F)cc3F)c3c2C(=O)NC3)[nH]1,"Epithelial discoidin domain-containing receptor 1 (DDR1, Homo sapiens, UniProt Q08345)",binding,,competition with immobilised ligand,,Kd,0.0021 µM
COC(=O)c1ccc(C(=O)c2c[nH]c3ccccc23)cc1,AHR,reporter gene,agonist,luciferase,,EC50,> 10 µM
COCCOC(=O)C1=C(C)NC(C)=C(C(=O)OC/C=C/c2ccccc2)C1c1cccc([N+](=O)[O-])c1 (stereo not drawn),SLC10A2,transporter uptake,inhibitor,,,Ki,45.2 µM
COC(=O)c1cccc(C(=O)c2c[nH]c3c4c(ccc23)CCC4)n1,AHR,reporter gene,agonist,luciferase,,EC50,0.031 µM
CC[C@H](C)C(=O)O[C@H]1C[C@H](O)C=C2C=C[C@H](C)[C@H](CC[C@@H](O)C[C@@H](O)CC(=O)O)[C@H]21,SLC10A2,transporter uptake,inhibitor,,,Ki,1360 µM
